Legend:
[1] = Ratio of drug uptake in Sprague-Dawley rat liver to plasma at 10 mg/kg, ig administered as single dose measured after 0.5 hrs by UPLC-MS/MS analysis; type: ADME, organism-based; details: po
[2] = Protein binding in rat plasma at 10 uM after 6 hrs by UPLC-MS/MS based equilibrium dialysis method; type: ADME, cell-free; details: read-out: PPB (converted)
How it was run: (§1)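 Equilibrium dialysis: plasma (pH 7.4) preincubated 15 min at 37 °C, spiked with compound at 1 or 10 µM (0.5% DMSO final); dialysed against 100 mM phosphate buffer pH 7.4, 6 h at 37 °C, 100 rpm; donor and receiver samples analysed by UPLC-MS/MS.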

Mus musculus [3] = assay: Toxicity in ICR mouse assessed as monocyte level in serum at 150 mg/kg, po administered via gavage once daily for 14 days (reference value: 12.93 +/- 3.61%); type: organism-based; details: in vivo, 336 h
How it was run: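 Haematology on abdominal aortic blood taken at necropsy under ether anaesthesia after 14 daily gavage doses (20 ml/kg) in ICR mice, 5 per sex per group, vehicle control. Parameters: WBC, RBC, haemoglobin, platelets, reticulocyte ratio and differential leukocyte counts; mean ± SD, n = 10.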

[4] = Protein binding in human plasma at 10 uM after 6 hrs by UPLC-MS/MS based equilibrium dialysis method; type: ADME, cell-free; details: read-out: PPB (converted); how it was run: as §1
[5] = Ratio of drug uptake in Sprague-Dawley rat liver to plasma at 10 mg/kg, ig administered as single dose measured after 2 hrs by UPLC-MS/MS analysis; type: ADME, organism-based; details: po
[6] = Half life in beagle dog at 2 mg/kg, po administered as single dose by UPLC-MS/MS analysis; type: ADME, organism-based, Canis lupus familiaris; details: in vivo
Mus musculus [7] = assay: Toxicity in ICR mouse assessed as serum creatine kinase level at 150 mg/kg, po administered via gavage once daily for 14 days (reference value: 705.78 +/- 330.84 U/L); type: organism-based; details: in vivo, 336 h
Cytochrome P450 2C19 = Cytochrome P450 2C19 (Homo sapiens, UniProt P33261); assay: Inhibition of CYP2C19 in human liver microsomes at 1 to 10 uM using (S)-mephenytoin as substrate preincubated for 5 mins followed by NADPH addition measured after 30 mins by UPLC-MS/MS analysis relative to control; type: ADME; details: 0.5 h
Sequence of Cytochrome P450 2C19 (P33261 whole entry): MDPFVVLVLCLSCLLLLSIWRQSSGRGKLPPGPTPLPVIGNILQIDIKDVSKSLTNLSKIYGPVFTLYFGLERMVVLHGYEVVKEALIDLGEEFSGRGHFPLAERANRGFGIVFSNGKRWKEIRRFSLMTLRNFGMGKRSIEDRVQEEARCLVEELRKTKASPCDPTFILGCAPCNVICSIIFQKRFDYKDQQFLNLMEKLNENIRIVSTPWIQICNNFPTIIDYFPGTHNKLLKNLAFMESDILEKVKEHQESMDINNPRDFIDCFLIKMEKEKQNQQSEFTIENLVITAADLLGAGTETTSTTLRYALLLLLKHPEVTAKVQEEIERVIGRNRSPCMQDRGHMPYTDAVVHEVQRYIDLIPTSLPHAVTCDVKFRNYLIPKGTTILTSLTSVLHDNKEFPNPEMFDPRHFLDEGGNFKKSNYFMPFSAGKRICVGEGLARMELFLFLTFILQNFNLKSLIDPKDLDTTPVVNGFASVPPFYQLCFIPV

[8] = Half life in mouse at 10 mg/kg, ig administered as single dose by UPLC-MS/MS analysis; type: ADME, organism-based; details: in vivo, po
How it was run: (§2)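 Adult male mice (12 h light-dark, 22 °C, 55% humidity) fasted 12 h with free water, then given a single 10 mg/kg intragastric dose; plasma concentrations by UPLC-MS/MS; PK parameters calculated by software.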

Mus musculus [9] = assay: Toxicity in ICR mouse assessed as thymus weight at 150 mg/kg, po administered via gavage once daily for 14 days (reference value: 0.289 +/- 0.081 g); type: organism-based; details: in vivo, 336 h
[10] = AUC (0 to t) in mouse at 10 mg/kg, ig administered as single dose by UPLC-MS/MS analysis; type: ADME, organism-based; details: in vivo, po; how it was run: as §2
[11] = Cytotoxicity against HUVEC assessed as growth inhibition at 50 uM relative to control; type: cell-based; details: human, read-out: GI
How it was run: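 HUVEC from healthy donors exposed to compound at 50 µM; percent inhibition reported as mean of n = 3.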

[12] = Apparent permeability from basolateral to apical side in human Caco2 cells after 90 mins by UPLC-MS/MS analysis; type: ADME, cell-based; details: Caco-2
How it was run: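 Caco-2 cells on Transwell inserts grown 21-23 days to TEER ≥200 Ω cm²; rinsed with warm HBSS, preincubated 30 min at 37 °C in 2% BSA with or without inhibitor; compound in 2% BSA added apical or basolateral, 90 min at 37 °C; receiver sampled, UPLC-MS/MS; duplicate; Papp calculated.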

[13] = Ratio of drug uptake in Sprague-Dawley rat liver to plasma at 10 mg/kg, ig administered as single dose measured after 24 hrs by UPLC-MS/MS analysis; type: ADME, organism-based; details: po
Cytochrome P450 2A6 = molecular target: T1, Cytochrome P450 2A6 (Homo sapiens, UniProt P11509); assay: Inhibition of CYP2A6 in human liver microsomes at 1 to 10 uM using coumarin as substrate preincubated for 5 mins followed by NADPH addition measured after 30 mins by UPLC-MS/MS analysis relative to control; type: ADME; details: 0.5 h
T1 sequence (P11509 whole entry): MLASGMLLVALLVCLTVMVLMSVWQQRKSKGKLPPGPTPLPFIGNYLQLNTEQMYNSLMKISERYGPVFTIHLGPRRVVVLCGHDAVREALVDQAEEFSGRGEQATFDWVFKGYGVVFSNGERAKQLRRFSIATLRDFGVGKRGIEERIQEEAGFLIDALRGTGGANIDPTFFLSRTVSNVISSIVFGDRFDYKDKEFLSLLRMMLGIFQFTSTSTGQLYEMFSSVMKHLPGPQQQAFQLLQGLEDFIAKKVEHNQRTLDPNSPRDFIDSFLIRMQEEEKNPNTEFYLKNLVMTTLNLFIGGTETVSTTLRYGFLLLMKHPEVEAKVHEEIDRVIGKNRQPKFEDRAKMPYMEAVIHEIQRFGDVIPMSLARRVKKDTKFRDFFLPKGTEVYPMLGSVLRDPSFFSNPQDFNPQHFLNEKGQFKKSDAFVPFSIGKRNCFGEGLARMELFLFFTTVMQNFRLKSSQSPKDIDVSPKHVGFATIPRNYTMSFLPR

[14] = Cmax in mouse at 10 mg/kg, ig administered as single dose by UPLC-MS/MS analysis; type: ADME, organism-based; parameters: dose 10 mg/kg, route intragastric; details: in vivo, po; how it was run: as §2
[15] = Metabolic stability in human liver microsomes assessed as parent compound remaining at 0.2 uM preincubated for 5 mins followed by NADPH addition measured up to 60 mins by UPLC-MS/MS analysis; type: ADME, microsome; details: read-out: Stability
How it was run: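 Pooled mouse, rat or human liver microsomes 0.2 mg/mL with 1 mM NADPH, 5 mM MgCl2, 100 mM potassium phosphate pH 7.4 and 0.2 µM compound; 5-min preincubation at 37 °C, NADPH start, sampled at 5, 15, 30, 60 min; ice-cold acetonitrile stop; UPLC-MS/MS; percent parent remaining at 60 min.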

Cytochrome P450 2D6 = Cytochrome P450 2D6 (Homo sapiens, UniProt P10635); assay: Inhibition of CYP2D6 in human liver microsomes at 1 to 10 uM using dextromethorphan as substrate preincubated for 5 mins followed by NADPH addition measured after 30 mins by UPLC-MS/MS analysis relative to control; type: ADME; details: 0.5 h
Sequence of Cytochrome P450 2D6 (P10635 whole entry): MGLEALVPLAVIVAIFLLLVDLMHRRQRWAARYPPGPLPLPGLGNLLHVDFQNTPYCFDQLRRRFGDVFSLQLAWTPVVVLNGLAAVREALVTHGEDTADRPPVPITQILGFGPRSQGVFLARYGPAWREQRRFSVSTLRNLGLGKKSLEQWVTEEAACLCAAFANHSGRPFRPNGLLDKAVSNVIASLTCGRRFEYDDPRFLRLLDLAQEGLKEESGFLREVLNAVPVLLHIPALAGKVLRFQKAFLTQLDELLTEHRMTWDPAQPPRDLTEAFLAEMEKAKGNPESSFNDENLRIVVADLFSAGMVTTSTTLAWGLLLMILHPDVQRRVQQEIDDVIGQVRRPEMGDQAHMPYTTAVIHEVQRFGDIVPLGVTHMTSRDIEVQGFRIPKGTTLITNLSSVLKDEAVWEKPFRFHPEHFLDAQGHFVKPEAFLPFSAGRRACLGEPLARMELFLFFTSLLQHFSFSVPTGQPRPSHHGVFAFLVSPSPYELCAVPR

[16] = Protein binding in mouse plasma at 10 uM after 6 hrs by UPLC-MS/MS based equilibrium dialysis method; type: ADME, cell-free; details: read-out: PPB (converted); how it was run: as §1
Cytochrome P450 3A4 [17] = molecular target: T2, Cytochrome P450 3A4 (Homo sapiens, UniProt P08684); assay: Inhibition of CYP3A4 in human liver microsomes at 1 to 10 uM using midazolam as substrate preincubated for 5 mins followed by NADPH addition measured after 30 mins by UPLC-MS/MS analysis relative to control; type: ADME; details: 0.5 h
T2 sequence (P08684 whole entry): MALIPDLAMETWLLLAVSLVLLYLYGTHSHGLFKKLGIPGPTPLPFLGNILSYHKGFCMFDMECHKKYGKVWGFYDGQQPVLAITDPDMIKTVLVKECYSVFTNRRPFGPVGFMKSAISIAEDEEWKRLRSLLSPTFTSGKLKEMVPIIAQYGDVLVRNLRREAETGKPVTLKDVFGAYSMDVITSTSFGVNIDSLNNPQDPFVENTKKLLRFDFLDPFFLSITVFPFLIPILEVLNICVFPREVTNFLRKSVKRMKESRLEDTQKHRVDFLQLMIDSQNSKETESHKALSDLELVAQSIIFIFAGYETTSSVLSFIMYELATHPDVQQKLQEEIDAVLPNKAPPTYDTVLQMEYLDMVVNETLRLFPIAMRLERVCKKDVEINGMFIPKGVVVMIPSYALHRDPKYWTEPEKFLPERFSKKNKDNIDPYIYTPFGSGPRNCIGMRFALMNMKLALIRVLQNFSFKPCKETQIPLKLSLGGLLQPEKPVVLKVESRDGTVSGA

Cytochrome P450 3A4 [18] = molecular target: T2, Cytochrome P450 3A4; assay: Inhibition of CYP3A4 in human liver microsomes at 1 to 10 uM using nifedipine as substrate preincubated for 5 mins followed by NADPH addition measured after 30 mins by UPLC-MS/MS analysis relative to control; type: ADME; details: 0.5 h
[19] = Protein binding in mouse plasma at 1 uM after 6 hrs by UPLC-MS/MS based equilibrium dialysis method; type: ADME, cell-free; details: read-out: PPB (converted); how it was run: as §1
[20] = Cmax in beagle dog at 2 mg/kg, po administered as single dose by UPLC-MS/MS analysis; type: ADME, organism-based, Canis lupus familiaris; parameters: dose 2 mg/kg, route oral; details: in vivo

SMILES: CC[Si](CC)(CC)c1ccc(N2[C@H](c3ccc(NC(=O)[C@@H]4CCCN4C(=O)[C@@H](NC(=O)OC)C(C)C)cc3)CC[C@H]2c2ccc(NC(=O)[C@@H]3CCCN3C(=O)[C@@H](NC(=O)OC)C(C)C)cc2)cc1
- Kp at 0.5 h [1]: 7.22
- fraction unbound at 6 h, 10 µM [2]: 0.00017
- Activity (Mus musculus [3]): 12.44%
- fraction unbound at 6 h, 10 µM [4]: 8e-05
- Kp at 2 h [5]: 28.1
- half-life [6]: 762 min
- Activity (Mus musculus [7]): 953.3 U/L
- inhibition (INH) (Cytochrome P450 2C19): Not Active
- half-life [8]: 1350 min
- Activity (Mus musculus [9]): 0.24 g
- AUC(0-t) [10]: 3040 ng·h/mL
- inhibition at 50 µM [11]: 16.6%
- Papp B→A at 1.5 h [12]: 0.05 ×10⁻⁶ cm/s
- Kp at 24 h [13]: 31.9
- inhibition (INH) (Cytochrome P450 2A6): Not Active
- Cmax [14]: 198 ng/mL
- remaining at 1 h, 0.2 µM [15]: 85.6%
- inhibition (INH) (Cytochrome P450 2D6): Not Active
- fraction unbound at 6 h, 10 µM [16]: 0.00011
- inhibition (INH) (Cytochrome P450 3A4 [17]): Not Active
- inhibition (INH) (Cytochrome P450 3A4 [18]): Not Active
- fraction unbound at 6 h, 1 µM [19]: 8e-05
- Cmax [20]: 29.2 ng/mL

SMILES: COC(=O)N[C@H](C(=O)N1CCC[C@H]1C(=O)Nc1ccc([C@@H]2CC[C@@H](c3ccc(NC(=O)[C@@H]4CCCN4C(=O)[C@@H](NC(=O)OC)C(C)C)cc3)N2c2ccc(C(C)(C)C)cc2)cc1)C(C)C [OMBITASVIR]
- Kp at 0.5 h [1]: 43.4
- fraction unbound at 6 h, 10 µM [2]: 1e-05
- fraction unbound at 6 h, 10 µM [4]: 4e-05
- Kp at 2 h [5]: 24.6
- half-life [6]: 666 min
- inhibition (INH) (Cytochrome P450 2C19): Not Active
- half-life [8]: 462 min
- AUC(0-t) [10]: 6480 ng·h/mL
- inhibition at 50 µM [11]: 11.8%
- Papp B→A at 1.5 h [12]: 0.54 ×10⁻⁶ cm/s
- Kp at 24 h [13]: 22.3
- inhibition (INH) (Cytochrome P450 2A6): Not Active
- Cmax [14]: 583 ng/mL
- remaining at 1 h, 0.2 µM [15]: 96.2%
- inhibition (INH) (Cytochrome P450 2D6): Not Active
- fraction unbound at 6 h, 10 µM [16]: 1e-05
- inhibition (INH) (Cytochrome P450 3A4 [17]): Not Active
- inhibition (INH) (Cytochrome P450 3A4 [18]): Not Active
- fraction unbound at 6 h, 1 µM [19]: 4e-05
- Cmax [20]: 15.7 ng/mL
